Assay outcomes as filed in PubChem BioAssay.
MT1-MMP act inh: blocks activation of human MT1-MMP; P50281; 360,000 tested, 0.061% active; HT1080 RFP-PRO-GFP cells, GFP/RFP ratio fluorescence, overnight; percent of plate control window, DMSO zero; AID 651647; GFP/RFP ratio change, % at 20 µM;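 active = GFP/RFP ratio change of at least 30% with cell ATP level not reduced by more than half and red fluorescence within 50% of control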
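Material: RFP-PRO-GFP reporter HT1080 cells. Dosing: single-point 20 µM compound, 1% DMSO. Controls: DMSO and RFP-L50D-GFP cell wells. Timing: cells overnight before dosing, compound overnight, 37 °C, 5% CO2. Measure: GFP/RFP fluorescence ratio.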
ADAM17 inh: inhibitors of human ADAM17; 370,000 tested, 0.83% active; inhibition, % at 6.95 µM; P78536; recombinant ADAM17, EDANS/DABCYL FRET peptide cleavage;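 active = inhibition above the mean of compounds lying between control limits plus 3 SD, set per campaign, cut at about 8.5% in these data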;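 note: 0% = DMSO-only wells as the low control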
Target sequence (P78536 215-824 limits assumed): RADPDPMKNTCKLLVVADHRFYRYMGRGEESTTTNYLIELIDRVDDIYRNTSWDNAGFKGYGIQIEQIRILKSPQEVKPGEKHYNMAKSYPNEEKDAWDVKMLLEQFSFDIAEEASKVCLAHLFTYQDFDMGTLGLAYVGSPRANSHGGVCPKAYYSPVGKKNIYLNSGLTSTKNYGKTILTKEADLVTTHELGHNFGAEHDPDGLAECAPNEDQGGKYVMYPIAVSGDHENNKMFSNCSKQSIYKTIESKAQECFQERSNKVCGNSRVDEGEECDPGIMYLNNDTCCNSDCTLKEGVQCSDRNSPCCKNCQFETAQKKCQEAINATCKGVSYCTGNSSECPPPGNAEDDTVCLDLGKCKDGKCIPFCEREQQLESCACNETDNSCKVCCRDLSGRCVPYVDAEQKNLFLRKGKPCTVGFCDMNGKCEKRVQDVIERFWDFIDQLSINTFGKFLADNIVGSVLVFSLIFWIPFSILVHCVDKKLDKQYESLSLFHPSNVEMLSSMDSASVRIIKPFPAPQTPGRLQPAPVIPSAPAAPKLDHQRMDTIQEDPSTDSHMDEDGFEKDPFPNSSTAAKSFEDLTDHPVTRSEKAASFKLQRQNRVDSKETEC
MPTP block: inhibitors of mitochondrial permeability transition pore | isolated mouse mitochondria, Ca2+ swelling absorbance, 30 min | inhibition, % at 10 µM | AID 602449 | 360,000 tested, 1.4% active;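 active = inhibition of 50% or more, scaled per plate between neutral and stimulator controls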;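 note: 0% = DMSO wells given calcium and 100% = 1 mM EGTA wells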
GRIN3A LBD mod: modulators (binders) of human NR3A ligand-binding domain; 340,000 tested, 2.5% active; NR3A LBD differential scanning fluorimetry, Tm shift; 0% = protein alone, 100% = glycine-bound protein; Tm shift relative to glycine control, % at 25 µM;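 active = melting temperature shift of at least 10% of the positive control shift, at one fixed dose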
ADAM10 inh: inhibits human ADAM10. O14672. recombinant ADAM10, EDANS/DABCYL FRET peptide cleavage, 3 h. inhibition, % at 7 µM. 370,000 tested, 0.62% active;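 active = inhibition above a per-campaign cutoff equal to the mean of compounds falling between control-based bounds plus 3 SD, cut at about 20% in these data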;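 note: 0% = DMSO wells while the 100% control is not disclosed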
SKN-1 inh: inhibitors of C. elegans SKN-1; C. elegans VP596 Pgst-4::GFP/RFP ratio, acrylamide-induced, 24 h; inhibition, % at 21.8 µM; 360,000 tested, 0.49% active; AID 624304;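 active = interference check ratio from 0.5 to 1.5 plus GFP to RFP signal ratio inhibition reaching or exceeding a fixed threshold, cut at about 30% in these data, passing the limit was not always enough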
ADAM10 ctr: counter-screen for ADAM17 exosite inhibitors: inhibitors of human ADAM10 | shares compounds with ADAM17 inh | recombinant ADAM10, EDANS/DABCYL FRET peptide cleavage, 3 h | inhibition, % at 6.95 µM | 2,900 tested, 47% active | AID 743256;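 active = mean inhibition over the triplicate runs exceeds the activity threshold set in the earlier primary screen, cut at about 20% in these data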;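 note: 0% = DMSO wells and 100% = marimastat wells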
ADAM17 confirm: confirmation of inhibitors of human ADAM17; shares compounds with ADAM17 inh; recombinant ADAM17, EDANS/DABCYL QFRET peptide cleavage; inhibition, % at 6.95 µM; 2,900 tested, 65% active;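 active = mean inhibition across replicates above the hit cutoff set in the primary screen, cut at about 8.5% in these data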;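 note: 0% = DMSO wells and 100% = marimastat wells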
An asterisk follows results filed as active; · = no result given. Shown are actives, neighbours in structure and some others; about 4.7% of the full set was active somewhere.

SMILES | MT1-MMP act inh | ADAM17 inh | MPTP block | GRIN3A LBD mod | ADAM10 inh | SKN-1 inh | ADAM10 ctr | ADAM17 confirm
CC(=O)Nc1ccc(NC(=O)N(c2ccccc2)c2ccccc2)cc1 | -1 | 3 | -1 | 1 | -7 | -21 | · | ·
CC(C)CC(OC(=O)c1ccco1)C(=O)NC1CCCCC1 (configuration not stated) | 1 | -4 | 0 | 0 | -15 | -5 | · | ·
O=C(COC(=O)C1CCN(S(=O)(=O)c2ccc3c(c2)OCCO3)CC1)Nc1ccc(C(F)(F)F)cc1 | 4 | 8.7* | 3 | -1 | 13 | 5 | 13 | 11*
Cc1cccc(NS(=O)(=O)c2ccc(C(=O)NCC(c3ccccc3)N(C)C)cc2)c1C (configuration not stated) | -4 | -3 | 3 | 1 | 4 | 11 | · | ·
Cc1cccc(NC(=O)c2cccc(NC(=O)c3ccco3)c2)c1 | 5 | 0 | 2 | 1 | 3 | 0 | · | ·
COc1cc(/C=C2\SC(=S)N(CC(=O)Nc3cccnc3)C2=O)cc(OC)c1OC | 6 | -2 | 11 | -8 | 12 | -7 | · | ·
OC(c1ccccc1)(c1ccccc1)C1CCN(CCCNc2ccc(C(F)(F)F)cc2)CC1 | · | 9.4* | · | · | 17 | · | 20 | 11*
Cc1ccc(/C=N/NC(=O)CCCOc2ccc(Cl)cc2Cl)cc1[N+](=O)[O-] | 1 | -6 | 24 | 9 | -1 | 4 | · | ·
C[C@H]1[C@H](c2ccccc2)Oc2cc(Br)ccc2S(=O)(=O)N1Cc1ccc(Cl)cc1 | · | 0 | · | · | 3 | · | · | ·
O=C(NCCCn1ccnc1)C(Cc1ccc([N+](=O)[O-])cc1)N1C(=O)c2ccccc2C1=O (configuration not stated) | 0 | -3 | 2 | -1 | -3 | -17 | · | ·
O=C(C=C1CCN(c2ncc(C(F)(F)F)cc2Cl)CC1)NNC(=O)Nc1ccccc1 | -2 | 2 | 9 | -10 | 0 | -3 | · | ·
Cc1ccccc1NC(=O)CN1CCN(c2nc(-c3ccccc3)cs2)CC1 | · | 4 | · | · | 6 | · | · | ·
CCOc1ccc(-c2[nH]ncc2-c2ccc(Cl)cc2)c(O)c1 | 7 | 9.9* | 1 | 22* | 15 | 1 | 12 | 12*
COc1ccc(N2CCC(CNC(=O)Nc3ccccc3)C2)cc1 (configuration not stated) | -4 | 14* | 1 | -4 | 9 | 2 | 3 | 8
COc1ccc(CN2C(=O)CCC2(C)c2nnnn2Cc2ccccc2)cc1 (configuration not stated) | 2 | -4 | 0 | · | -1 | 6 | · | ·
CCOc1ccccc1C(=O)NCC(=O)NCC(c1ccco1)N1CCCCC1 (configuration not stated) | -1 | -3 | -1 | -1 | 0 | -1 | · | ·
Cc1ccc(O)c(-c2cc(C(=O)Nc3ccc(S(=O)(=O)N4CC(C)OC(C)C4)cc3)[nH]n2)c1 (configuration not stated) | 8 | 9.2* | 48 | 35* | 16 | 3 | 17 | 9.4*
O=C(Nc1cccc(O)c1)c1ccc(S(=O)(=O)N2CCCCCC2)cc1 | 5 | 10* | 0 | 2 | 10 | 15 | 12 | 7
CN(c1ccc(C(=O)Nc2ccc3c(c2)OCCO3)cc1)S(C)(=O)=O | -2 | 9.4* | -1 | -2 | 10 | 11 | 1 | 2
Cc1ccc(SCCNC(=S)Nc2cc(C)cc(C)c2)cc1 | 2 | 5 | 2 | -1 | 15 | -11 | · | ·
CCCn1c(C)cc(C(=O)COC(=O)c2cc(S(=O)(=O)NCC(C)C)c(Cl)cc2Cl)c1C | -3 | 10* | 2 | -2 | 15 | -12 | 20* | 9.7*
COc1ccc(C(=O)CC(=O)Nc2ccc([N+](=O)[O-])cc2)cc1 | 3 | 9.5* | 3 | 24* | 16 | -10 | 25* | 12*
O=C(CCn1c2c(c3ccccc31)CCCC2)NNC(=O)c1ccc([N+](=O)[O-])cc1 | -1 | 11* | 2 | 2 | 16 | 8 | 17 | 9.9*
CCCCCCCCn1cnc2c(N)c(C)c(C)cc21 | -11 | 8.8* | 3 | 2 | 7 | 0 | 19 | 9.0*
O=C(Nc1nc(-c2cc(F)ccc2F)cs1)C1=COCCO1 | 4 | -1 | 0 | 0 | 7 | 22 | · | ·
SMILES | MT1-MMP act inh | ADAM17 inh | MPTP block | GRIN3A LBD mod | ADAM10 inh | SKN-1 inh | ADAM10 ctr | ADAM17 confirm
Cc1ccc(S(=O)(=O)N2CCC3(CC2)CC(=O)c2ccccc2O3)cc1 | -1 | -17 | -1 | -2 | -47 | 2 | · | ·
COc1cc(/C=N/NC(=O)c2ccncc2)cc2c1OCO2 | 3 | -4 | 0 | -1 | 6 | -6 | · | ·
CCc1ccc(/C=C\C(=O)N2CCCC2)cc1 | -2 | 1 | 2 | 0 | 0 | 5 | · | ·
O=C(c1ccc(C(F)(F)F)cc1)N1CCC(=O)N(C(COCc2ccc(C(F)(F)F)cc2)Cc2ccccc2)CC1 (configuration not stated) | 2 | 8.9* | 0 | -18 | 18 | 2 | 38* | 17*
CCn1ccnc1CN(C)Cc1cn(-c2cccc(C)c2)nc1-c1cccc(F)c1 | -5 | 5 | 1 | 1 | 19 | 1 | · | ·
COc1cc(C=C(c2nc3ccccc3s2)c2nc3ccccc3s2)ccc1O | -2 | 9.6* | 4 | 0 | 18 | -5 | 20* | 14*
CC(=O)Nc1ccc(S(=O)(=O)N(C)CC(=O)OCC(=O)N2CCCCC2)cc1 | 3 | -2 | -1 | -1 | 2 | 21 | · | ·
Cc1ccc(NC(=O)Nn2cnnc2)cc1 | 1 | -6 | 1 | 2 | 2 | 24 | · | ·
CCC(C)N(C(=O)CCC(=O)Nc1cc(C)on1)C(C(=O)NC(C)(C)C)c1ccccc1Cl (configuration not stated) | -1 | -1 | 0 | -2 | -12 | 0 | · | ·
C=CC[C@@H](CC(=O)N[C@H](CO)Cc1ccccc1)C(=O)N[C@H](COC(=O)[C@@H](CC=C)Cc1ccc(F)cc1)C(C)(C)C | -5 | 8.7* | 0 | -10 | 16 | -7 | 34* | 19*
Cc1ccc(S(=O)(=O)N2CCC(C(=O)Nc3ccc(S(=O)(=O)N4CCCC4)cc3)CC2)cc1 | -7 | 13* | 1 | -3 | -1 | -6 | 21* | 11*
O=C(/C=C/c1ccc2c(c1)OCO2)c1ccc(O)cc1O | -16 | 9.3* | 3 | 32* | 1 | 10 | 7 | 6
COc1ccc(NC(=O)c2oc3ccccc3c2NC(=O)C(C)(C)C)cc1 | -3 | 9.7* | 4 | 3 | 9 | 98 | 9 | 8.8*
